Consider nine compounds from ChEMBL document CHEMBL1149071, “Lignans from the wood of Abies pinsapo” (J Nat Prod, 1994).

Activity calls are given as the source filed them. The calls are words filed in the database; no cut-off is given here.

Holding throughout (format): functional, organism-based
For experiment [1], the system named is Vesicular stomatitis virus. The experiment can be described thus: Antiviral activity against VSV at 40 ug/ml.
For the next experiment, the system named is Human alphaherpesvirus 1. Put plainly: Antiviral activity against HSV1 at 40 ug/ml.
In another experiment the test system is Aspergillus niger. The experiment can be described thus: Antifungal ativity against Aspergillus niger CECT 2089. The gist of the method: (§1)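 Disk diffusion on brain-heart agar plates inoculated with 0.1 ml of 8 h-old fungal cultures grown in CM medium (1% glucose, 0.5% yeast extract, 0.5% malt extract). 5-mm paper disks carrying 1 mg of sample were applied. Plates were held 2 h at 4° for diffusion, then incubated at 28°. Growth-inhibition halo (mm) was read at 18 h.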

The next experiment has as its system Penicillium. The experiment can be described thus: Antifungal ativity against Penicillium. The gist of the method:
as §1

As for `COc1cc([C@H]2OC[C@H]([C@@H](OC(C)=O)c3ccc(OC(C)=O)c(OC)c3)[C@@H]2COC(C)=O)ccc1OC(C)=O`, the outcome (in experiment [1]; in the experiment with Human alphaherpesvirus 1) was inactive.

With `COc1cc(C[C@H]2COC(=O)[C@@H]2Cc2ccc(O)c(OC)c2)ccc1O`, the result (in experiment [1]; in the experiment with Human alphaherpesvirus 1; in the experiment with Aspergillus niger) was inactive. For the same compound, the Growth-inhibition halo result in the experiment on Penicillium was “inactive”.

Take `COc1cc([C@H]2OC[C@H]([C@H](OC(C)=O)c3ccc(OC(C)=O)c(OC)c3)[C@@H]2COC(C)=O)ccc1OC(C)=O`: the outcome (in experiment [1]; with Human alphaherpesvirus 1) was inactive.

Take `COc1cc(C[C@H]2CO[C@H](c3ccc(O)c(OC)c3)[C@H]2CO)ccc1O`: the outcome (in experiment [1]; with Human alphaherpesvirus 1; with Aspergillus niger) was inactive. Further, in the experiment with Penicillium, the Growth-inhibition halo result was “inactive”.

For `COc1cc(C[C@H]2COC(O)[C@@H]2Cc2ccc(O)c(OC)c2)ccc1O` (some centres undefined), the outcome (in experiment [1]; in the experiment on Human alphaherpesvirus 1; in the experiment with Aspergillus niger) was inactive. The Growth-inhibition halo result with Penicillium was “inactive”.

With `COc1cc(C[C@H](CO)Oc2ccc(C[C@H]3C(=O)OC[C@@H]3Cc3ccc(O)c(OC)c3)cc2OC)ccc1O`, in the experiment with Aspergillus niger, the result was inactive. Moreover, the Growth-inhibition halo result with Penicillium is “inactive”.

`COc1cc(C[C@H]2[C@H](OC(C)=O)OC[C@@H]2[C@H](OC(C)=O)c2ccc(OC(C)=O)c(OC)c2)ccc1OC(C)=O`: the outcome (in experiment [1]; in the experiment on Human alphaherpesvirus 1) was inactive.

For the compound `COc1cc(C[C@H]2[C@H](OC(C)=O)O[C@H](c3ccc(OC(C)=O)c(OC)c3)[C@H]2COC(C)=O)ccc1OC(C)=O`, the result (in experiment [1]; in the experiment with Human alphaherpesvirus 1) was inactive.

With `COc1cc(C[C@H](COC(C)=O)Oc2ccc(C[C@@H]3[C@@H](Cc4ccc(OC(C)=O)c(OC)c4)CO[C@H]3OC(C)=O)cc2OC)ccc1OC(C)=O`, the result (in experiment [1]; in the experiment on Human alphaherpesvirus 1) was inactive.
